In brackets after ≈: the same amount, converted by molar mass. Where a SMILES comes first, the peptide text is derived from it. Bridges are numbered along the chain shown (N, C = ends). [ ]: non-standard residue; d: D form. The star is where a group is joined. X1 = CC[C@H](C)CCCCC(=O)*; Dab = NCC[C@H](N)C(=O)O
Assays:
Staphylococcus aureus [1] = experiment: Antibacterial activity against methicillin-resistant Staphylococcus aureus USA 300 assessed as reduction in bacterial growth after 18 hrs by CLSI based broth microdilution assay; format: functional
How it was run: (§1)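 CLSI broth microdilution for MIC (with MBC) in polypropylene microtiter plates, inoculum ~5 × 10^5 CFU/mL. Run independently on three occasions. The reported MIC is the lowest concentration on which all three biological replicates agreed.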

[2] = Cytotoxicity against NHDF cells assessed as reduction in cell viability measured after 24 hrs by MTT assay; format: toxicity, cell-based; conditions: human, read-out: LD50
How it was run: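 Adherent normal human dermal fibroblasts were read by MTT against a DMSO vehicle control. Viability is expressed as percent of untreated controls. At least three independent biological replicates were run, with each concentration in technical duplicate.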

Enterococcus faecium = experiment: Antibacterial activity against vancomycin-resistant Enterococcus faecium RBWH1 assessed as reduction in bacterial growth after 18 hrs by CLSI based broth microdilution assay; conditions: RBWH1, 18 h
Streptococcus pneumoniae = experiment: Antibacterial activity against Streptococcus pneumoniae ATCC 49619 assessed as reduction in bacterial growth after 18 hrs by CLSI based broth microdilution assay; format: functional
Staphylococcus aureus [3] = experiment: Antibacterial activity against Staphylococcus aureus ATCC 25923 assessed as reduction in bacterial growth after 18 hrs by CLSI based broth microdilution assay; format: functional; how it was run: as §1
Candida albicans = experiment: Antifungal activity against Candida albicans SC5314 assessed as reduction in fungal growth incubated for 48 hrs by CLSI based broth microdilution assay; format: functional
How it was run: (§2)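 Yeast susceptibility by CLSI broth microdilution (M27), final inoculum 0.5 × 10^3 to 2.5 × 10^3 CFU/mL. Run independently on three occasions; MIC reported as the lowest concentration giving agreement across all three biological replicates.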

Streptococcus pyogenes = experiment: Antibacterial activity against macrolide- and tetracycline-resistant Streptococcus pyogenes HKU16 assessed as reduction in bacterial growth after 18 hrs by CLSI based broth microdilution assay; format: functional; how it was run: as §1
Enterococcus faecalis = experiment: Antibacterial activity against Enterococcus faecalis ATCC 29212 assessed as reduction in bacterial growth after 18 hrs by CLSI based broth microdilution assay; format: functional; how it was run: as §1
Acinetobacter baumannii [4] = experiment: Antibacterial activity against Acinetobacter baumannii ATCC 19606 assessed as reduction in bacterial growth after 18 hrs by CLSI based broth microdilution assay; format: functional
Aspergillus fumigatus = experiment: Antifungal activity against Aspergillus fumigatus SVB-F136 assessed as fungal growth inhibition after 48 hrs by CLSI protocol based microbroth dilution method; format: functional
How it was run: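 Filamentous fungus tested by CLSI broth microdilution with final inoculum 0.4 × 10^4 to 5 × 10^4 CFU/mL. Three independent biological replicates; MIC is the lowest concentration at which all three agreed.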

Pseudomonas aeruginosa = experiment: Antibacterial activity against Pseudomonas aeruginosa SVB-B9 assessed as reduction in bacterial growth after 18 hrs by CLSI based broth microdilution assay; format: functional
Acinetobacter baumannii [5] = experiment: Antibacterial activity against multi-drug resistant Acinetobacter baumannii AB5075 assessed as reduction in bacterial growth after 18 hrs by CLSI based broth microdilution assay; format: functional; how it was run: as §1
Cyberlindnera jadinii = experiment: Antifungal activity against Candida utilis SVB-Y1 assessed as reduction in fungal growth after 48 hrs by CLSI based broth microdilution assay; format: functional; conditions: Williopsis jadinii; how it was run: as §2
Klebsiella pneumoniae = experiment: Antibacterial activity against Klebsiella pneumoniae MS6671 assessed as reduction in bacterial growth after 18 hrs by CLSI based broth microdilution assay; format: functional
Escherichia coli [6] = experiment: Antibacterial activity against Escherichia coli ATCC 25922 assessed as reduction in bacterial growth after 18 hrs by CLSI based broth microdilution assay; format: functional; how it was run: as §1
Escherichia coli [7] = experiment: Antibacterial activity against multi-drug resistant Escherichia coli MS8345 assessed as reduction in bacterial growth after 18 hrs by CLSI based broth microdilution assay; format: functional; how it was run: as §1

SMILES | MIC (Staphylococcus aureus [1]) | CC50 at 24 h [2] | MIC (Enterococcus faecium) | MIC (Streptococcus pneumoniae) | MIC (Staphylococcus aureus [3]) | MIC (Candida albicans) | MIC (Streptococcus pyogenes) | MIC (Enterococcus faecalis) | MIC (Acinetobacter baumannii [4]) | MIC (Aspergillus fumigatus) | MIC (Pseudomonas aeruginosa) | MIC (Acinetobacter baumannii [5]) | MIC (Cyberlindnera jadinii) | MIC (Klebsiella pneumoniae) | MIC (Escherichia coli [6]) | MIC (Escherichia coli [7])
N=C(N)NCCC[C@@H]1C(=O)N(Cc2ccc(-c3ccccc3)cc2)[C@@H](CCCNC(=N)N)C(=O)N1Cc1ccc(-c2ccccc2)cc1 | 4 µM (≈ 2.58 µg/mL) | 175 µM | 8 µM (≈ 5.16 µg/mL) | 16 µM (≈ 10.3 µg/mL) | 4 µM (≈ 2.58 µg/mL) | 8 µM (≈ 5.16 µg/mL) | 16 µM (≈ 10.3 µg/mL) | 16 µM (≈ 10.3 µg/mL) | > 64 µM | 64 µM (≈ 41.3 µg/mL) | 64 µM (≈ 41.3 µg/mL) | > 64 µM | 2 µM (≈ 1.29 µg/mL) | > 64 µM | 64 µM (≈ 41.3 µg/mL) | > 64 µM
N=C(N)NCCC[C@H]1C(=O)N(Cc2ccc(-c3ccccc3)cc2)[C@@H](CCCNC(=N)N)C(=O)N1Cc1ccc(-c2ccccc2)cc1 | 4 µM (≈ 2.58 µg/mL) | 63 µM | 8 µM (≈ 5.16 µg/mL) | 8 µM (≈ 5.16 µg/mL) | 4 µM (≈ 2.58 µg/mL) | 4 µM (≈ 2.58 µg/mL) | 8 µM (≈ 5.16 µg/mL) | 2 µM (≈ 1.29 µg/mL) | 64 µM (≈ 41.3 µg/mL) | 8 µM (≈ 5.16 µg/mL) | 8 µM (≈ 5.16 µg/mL) | 16 µM (≈ 10.3 µg/mL) | 4 µM (≈ 2.58 µg/mL) | 32 µM (≈ 20.6 µg/mL) | 8 µM (≈ 5.16 µg/mL) | 8 µM (≈ 5.16 µg/mL)
N=C(N)NCCC[C@H]1C(=O)N(Cc2ccccc2)[C@@H](CCCNC(=N)N)C(=O)N1Cc1ccccc1 | > 64 µM | > 512 µM | > 64 µM | > 64 µM | > 64 µM | > 64 µM | 64 µM (≈ 31.5 µg/mL) | > 64 µM | > 64 µM | > 64 µM | > 64 µM | > 64 µM | > 64 µM | > 64 µM | > 64 µM | > 64 µM
N=C(N)NCCC[C@@H]1C(=O)N(Cc2ccc(-c3ccccc3)cc2)[C@H](CCCNC(=N)N)C(=O)N1Cc1ccc(-c2ccccc2)cc1 | 4 µM (≈ 2.58 µg/mL) | 99 µM | 4 µM (≈ 2.58 µg/mL) | 8 µM (≈ 5.16 µg/mL) | 4 µM (≈ 2.58 µg/mL) | 2 µM (≈ 1.29 µg/mL) | 8 µM (≈ 5.16 µg/mL) | 4 µM (≈ 2.58 µg/mL) | 64 µM (≈ 41.3 µg/mL) | 8 µM (≈ 5.16 µg/mL) | 8 µM (≈ 5.16 µg/mL) | 32 µM (≈ 20.6 µg/mL) | 4 µM (≈ 2.58 µg/mL) | 64 µM (≈ 41.3 µg/mL) | 8 µM (≈ 5.16 µg/mL) | 16 µM (≈ 10.3 µg/mL)
NCCC[C@H]1C(=O)N(Cc2ccc(-c3ccccc3)cc2)[C@@H](CCCN)C(=O)N1Cc1ccc(-c2ccccc2)cc1 | 4 µM (≈ 2.24 µg/mL) | 30 µM | 8 µM (≈ 4.49 µg/mL) | 8 µM (≈ 4.49 µg/mL) | 4 µM (≈ 2.24 µg/mL) | 64 µM (≈ 35.9 µg/mL) | 8 µM (≈ 4.49 µg/mL) | 8 µM (≈ 4.49 µg/mL) | 64 µM (≈ 35.9 µg/mL) | 32 µM (≈ 17.9 µg/mL) |  | 32 µM (≈ 17.9 µg/mL) | 32 µM (≈ 17.9 µg/mL) | 8 µM (≈ 4.49 µg/mL) | 16 µM (≈ 8.97 µg/mL) | 16 µM (≈ 8.97 µg/mL)
CC[C@H](C)CCCCC(=O)N[C@@H](CCN)C(=O)N[C@H](C(=O)N[C@@H](CCN)C(=O)N[C@H]1CCNC(=O)[C@H]([C@@H](C)O)NC(=O)[C@H](CCN)NC(=O)[C@H](CCN)NC(=O)[C@H](CC(C)C)NC(=O)[C@@H](Cc2ccccc2)NC(=O)[C@H](CCN)NC1=O)[C@@H](C)O (X1-[Dab]T[Dab][Dab][Dab][dF]L[Dab][Dab]T; lactam 4-C) | 32 µM (≈ 38.5 µg/mL) | > 512 µM | > 64 µM | 8 µM (≈ 9.63 µg/mL) | 64 µM (≈ 77 µg/mL) |  | 32 µM (≈ 38.5 µg/mL) | 8 µM (≈ 9.63 µg/mL) | 1 µM (≈ 1.2 µg/mL) |  |  | 0.25 µM (≈ 0.301 µg/mL) |  | 16 µM (≈ 19.3 µg/mL) | 0.25 µM (≈ 0.301 µg/mL) | 4 µM (≈ 4.81 µg/mL)
CC1(C)S[C@@H]2[C@H](NC(=O)[C@H](N)c3ccc(O)cc3)C(=O)N2[C@H]1C(=O)O [AMOXICILLIN] | > 64 µM | > 512 µM | 64 µM (≈ 23.4 µg/mL) | 0.5 µM (≈ 0.183 µg/mL) | 1 µM (≈ 0.365 µg/mL) |  | 0.25 µM (≈ 0.0914 µg/mL) | 8 µM (≈ 2.92 µg/mL) |  |  | > 64 µM |  |  |  | 16 µM (≈ 5.85 µg/mL) | 
C[C@@H]1[C@H](O)[C@@H](C)/C=C/C=C/C=C/C=C/C=C/C=C/C=C/[C@H](O[C@@H]2O[C@H](C)[C@@H](O)[C@H](N)[C@@H]2O)C[C@@H]2O[C@](O)(C[C@@H](O)C[C@@H](O)[C@H](O)CC[C@@H](O)C[C@@H](O)CC(=O)O[C@H]1C)C[C@H](O)[C@H]2C(=O)O [AMPHOTERICIN B] |  |  |  |  |  | 1 µM (≈ 0.924 µg/mL) |  |  |  | 4 µM (≈ 3.7 µg/mL) |  |  | 2 µM (≈ 1.85 µg/mL) |  |  | 
